In article PMC11628833 (Acta Pharmaceutica Sinica. B, 2024):

Tests used:
MRL/lpr mice = MRL/lpr mice SLE model; type: in vivo, mouse; conditions: female MRL/lpr mice, S14 50 mg/kg oral once daily; vs placebo
In short: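 Mice were 14-week-old female MRL/lpr, randomized by body weight, n = 12/group, treated 4 weeks. Oral test compound in 10% w/v PEG-400/1,3-propanediol/water (55:20:25): 100 mg/kg twice daily, or a second compound at 50 mg/kg once daily. Controls: hydroxychloroquine 100 mg/kg daily in saline; saline placebo. Weekly: survival, body weight, skin lesions, and fundus-vein plasma for ANA/anti-dsDNA ELISA. Endpoint: spleen weight and H&E kidney histology.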

hTLR8 = target: T1, hTLR8 (Homo sapiens, UniProt Q9NR97); test: SEAP reporter assay in HEK-Blue hTLR8 cells; type: cell-based
T1 sequence (Q9NR97 27-1041): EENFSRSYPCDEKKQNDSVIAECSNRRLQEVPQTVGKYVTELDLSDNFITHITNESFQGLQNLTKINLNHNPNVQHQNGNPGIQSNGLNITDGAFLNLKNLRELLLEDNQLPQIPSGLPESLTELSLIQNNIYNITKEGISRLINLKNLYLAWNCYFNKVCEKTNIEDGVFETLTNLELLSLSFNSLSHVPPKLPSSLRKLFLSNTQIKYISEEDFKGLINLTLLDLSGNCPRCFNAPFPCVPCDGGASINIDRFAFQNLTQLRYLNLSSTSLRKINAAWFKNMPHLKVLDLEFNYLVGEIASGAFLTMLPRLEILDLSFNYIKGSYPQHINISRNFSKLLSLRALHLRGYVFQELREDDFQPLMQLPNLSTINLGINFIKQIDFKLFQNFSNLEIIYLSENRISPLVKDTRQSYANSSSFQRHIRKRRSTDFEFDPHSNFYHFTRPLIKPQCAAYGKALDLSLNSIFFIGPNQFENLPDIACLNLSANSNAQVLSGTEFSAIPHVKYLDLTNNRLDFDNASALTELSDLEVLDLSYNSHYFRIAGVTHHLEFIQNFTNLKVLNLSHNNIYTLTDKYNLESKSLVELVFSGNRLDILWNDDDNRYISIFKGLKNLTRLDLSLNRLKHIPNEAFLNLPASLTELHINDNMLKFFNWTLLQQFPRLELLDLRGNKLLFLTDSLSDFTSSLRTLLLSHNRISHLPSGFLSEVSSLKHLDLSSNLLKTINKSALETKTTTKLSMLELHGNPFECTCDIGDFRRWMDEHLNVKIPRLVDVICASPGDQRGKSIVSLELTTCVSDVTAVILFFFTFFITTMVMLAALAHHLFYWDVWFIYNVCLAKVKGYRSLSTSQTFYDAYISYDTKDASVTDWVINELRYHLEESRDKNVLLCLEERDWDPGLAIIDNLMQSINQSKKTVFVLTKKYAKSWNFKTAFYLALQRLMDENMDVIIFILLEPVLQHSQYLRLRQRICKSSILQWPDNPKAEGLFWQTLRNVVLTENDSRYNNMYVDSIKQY

human TLR7 = target: T2, human TLR7 (Homo sapiens, UniProt Q9NYK1); test: SEAP reporter assay in HEK-Blue hTLR7 cells; type: cell-based
T2 sequence (Q9NYK1 27-1049): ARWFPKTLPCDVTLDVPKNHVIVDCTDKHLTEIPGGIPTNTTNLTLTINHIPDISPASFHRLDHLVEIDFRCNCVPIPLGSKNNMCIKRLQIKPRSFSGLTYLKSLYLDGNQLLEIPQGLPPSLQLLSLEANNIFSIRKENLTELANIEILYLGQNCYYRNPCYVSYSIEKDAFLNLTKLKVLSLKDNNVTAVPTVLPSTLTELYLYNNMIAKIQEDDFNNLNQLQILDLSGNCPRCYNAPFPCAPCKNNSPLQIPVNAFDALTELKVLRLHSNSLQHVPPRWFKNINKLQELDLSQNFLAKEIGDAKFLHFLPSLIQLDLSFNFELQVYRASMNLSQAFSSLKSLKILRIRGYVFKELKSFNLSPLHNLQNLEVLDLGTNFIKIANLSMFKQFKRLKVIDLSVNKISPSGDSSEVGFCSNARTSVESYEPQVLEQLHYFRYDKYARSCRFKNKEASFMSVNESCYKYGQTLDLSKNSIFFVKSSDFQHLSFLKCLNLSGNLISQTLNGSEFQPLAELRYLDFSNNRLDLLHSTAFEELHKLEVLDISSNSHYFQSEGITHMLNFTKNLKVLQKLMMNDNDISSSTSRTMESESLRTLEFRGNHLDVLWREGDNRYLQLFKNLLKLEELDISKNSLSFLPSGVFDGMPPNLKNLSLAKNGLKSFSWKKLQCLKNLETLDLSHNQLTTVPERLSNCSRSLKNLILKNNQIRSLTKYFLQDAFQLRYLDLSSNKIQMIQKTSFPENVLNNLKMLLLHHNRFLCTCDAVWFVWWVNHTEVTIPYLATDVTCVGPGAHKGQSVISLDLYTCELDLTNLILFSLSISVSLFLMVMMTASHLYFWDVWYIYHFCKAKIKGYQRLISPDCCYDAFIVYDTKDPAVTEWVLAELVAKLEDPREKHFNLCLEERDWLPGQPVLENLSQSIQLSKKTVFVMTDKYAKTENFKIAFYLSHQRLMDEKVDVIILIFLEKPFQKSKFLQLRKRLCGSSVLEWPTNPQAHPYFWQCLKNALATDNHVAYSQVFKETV
In short: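 HEK-Blue hTLR7 cells (stable human TLR7 with SEAP reporter) were plated at 5 × 10^5 cells/mL in DMEM with 10% heat-inactivated FBS. They were treated with R848 and varying test compound concentrations at 37 °C for 20–24 h. Medium was mixed with QUANTI-Blue, incubated at 37 °C for about 30 min, and read at 620 nm. R848-only = 100% activation; untreated = 0%.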

[1] = target: T3, TLR7 extracellular domain (Macaca mulatta, UniProt B3Y653, N167Q/N389Q/N488Q/N799Q, form not given); test: ITC titration to TLR7 recombinant protein; type: binding, Monkey (Macaca mulatta)
T3 sequence (B3Y653 27-839 N167Q/N389Q/N488Q/N799Q): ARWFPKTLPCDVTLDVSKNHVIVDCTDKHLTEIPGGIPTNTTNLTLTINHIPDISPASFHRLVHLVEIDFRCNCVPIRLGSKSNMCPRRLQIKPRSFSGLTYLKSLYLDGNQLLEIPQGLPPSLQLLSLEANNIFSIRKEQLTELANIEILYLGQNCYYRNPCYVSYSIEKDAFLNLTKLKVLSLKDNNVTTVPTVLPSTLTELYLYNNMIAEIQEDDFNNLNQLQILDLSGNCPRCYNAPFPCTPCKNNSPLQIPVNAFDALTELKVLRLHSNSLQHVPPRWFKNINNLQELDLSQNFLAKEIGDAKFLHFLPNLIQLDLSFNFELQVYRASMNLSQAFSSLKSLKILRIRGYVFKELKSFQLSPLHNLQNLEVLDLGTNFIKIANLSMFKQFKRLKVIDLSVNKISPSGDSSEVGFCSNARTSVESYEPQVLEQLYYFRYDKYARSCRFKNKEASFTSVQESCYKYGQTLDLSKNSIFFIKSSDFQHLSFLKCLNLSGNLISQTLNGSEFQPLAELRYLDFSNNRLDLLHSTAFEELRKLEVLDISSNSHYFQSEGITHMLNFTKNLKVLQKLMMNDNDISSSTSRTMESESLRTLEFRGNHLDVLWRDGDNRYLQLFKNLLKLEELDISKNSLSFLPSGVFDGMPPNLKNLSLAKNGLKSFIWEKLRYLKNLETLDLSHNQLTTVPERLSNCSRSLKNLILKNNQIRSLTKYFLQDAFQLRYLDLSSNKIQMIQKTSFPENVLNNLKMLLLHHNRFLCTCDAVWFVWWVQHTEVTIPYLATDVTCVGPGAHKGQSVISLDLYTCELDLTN
In short: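 Titrations used the same purified rhesus TLR7 ectodomain, at 298 K in citrate/NaOH pH 4.8, 150 mmol/L NaCl. Syringe held 1 mmol/L test compound or loxoribine; cell held TLR7, with or without the other ligand pre-added. Each run was one small injection followed by 18 injections at 180 s intervals. Kd and ΔH obtained by single-site binding model fitting.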

[2] = system: IL-8 mRNA (TLR7 downstream); test: RT-PCR analysis of IL-8 mRNA in R848 treated HEK-Blue TLR7 cells; type: cell-based, human; conditions: 2 μg/mL R848 treated HEK-Blue TLR7 cells
In short: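 HEK-Blue TLR7 cells were seeded at 1 × 10^6 cells/well for 24 h, then switched to serum-free medium. They were treated ± R848 with various test compound concentrations for 16 h at 37 °C. IL-8 mRNA was quantified by RT-PCR using the ΔΔCt method, with GAPDH as reference and normalization to untreated cells.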

[3] = 1 mmol/L loxoribine into 50 μmol/L TLR7, absence of TH-407b

`O=C(c1ccncc1)N1CCN(c2ccc([N+](=O)[O-])c3ncccc23)CC1` [Compound S14] was tested, and the “ANA and anti-ds-DNA antibody levels” value (MRL/lpr mice) was “no significant alterations”, the glomerular diameter (MRL/lpr mice) was “no significant alterations” and the skin lesion severity (MRL/lpr mice) was “no significant alterations”. The spleen index (MRL/lpr mice) was “no significant alterations”, the survival rate (MRL/lpr mice) was “notably lower than the placebo group” and the IC50 (hTLR8) was 60 ± 10 nM. The IC50 (human TLR7) was 3000 ± 370 nM.

With `O=C(c1ccc([N+](=O)[O-])cc1)N1CCN(c2ccc([N+](=O)[O-])c3ncccc23)CC1` [Compound S5] the IC50 (hTLR8) was 150 ± 40 nM and the IC50 (human TLR7) was 640 ± 210 nM.

Compound `COc1ccccc1C(=O)N1CCN(c2ccc([N+](=O)[O-])c3ncccc23)CC1` [Compound S10] has an IC50 (hTLR8) of 60 ± 10 nM and an IC50 (human TLR7) of 3060 ± 2720 nM.

`O=[N+]([O-])c1ccc(-c2ccc(O)cc2)c2cccnc12` [Compound S15] was tested, and the IC50 (hTLR8) was 20 ± 10 nM and the IC50 (human TLR7) was 20 ± 10 nM.

Work on `O=C(c1ccc(F)cc1)N1CCN(c2ccc([N+](=O)[O-])c3ncccc23)CC1` [Compound S7] yielded an IC50 (hTLR8) of 100 ± 50 nM and an IC50 (human TLR7) of 1150 ± 160 nM.

With `O=C(c1cccs1)N1CCN(c2ccc([N+](=O)[O-])c3ncccc23)CC1` [Compound S12] the IC50 (hTLR8) was 60 ± 30 nM and the IC50 (human TLR7) was 2120 ± 580 nM.

In the case of `COc1ccc(C(=O)N2CCN(c3ccc(N)c4ncccc34)CC2)cc1` [Compound S21], the IC50 (hTLR8) is reported as 820 ± 40 nM.

In the case of `Cc1ccc(C(=O)N2CCN(c3ccc([N+](=O)[O-])c4ncccc34)CC2)cc1` [Compound S2], the IC50 (hTLR8) is reported as 110 ± 40 nM and the IC50 (human TLR7) is reported as 860 ± 390 nM.

In the case of `C=CCn1c(=O)n([C@@H]2O[C@H](CO)[C@@H](O)[C@H]2O)c2nc(N)[nH]c(=O)c21` [loxoribine], the Kd [1, 3] is reported as 4.4 µM, the ΔH [1, 3] is reported as -5828 cal/mol and the “heat change upon titration” value ([1]; loxoribine into TLR7 in the presence of pre-mixed 500 μmol/L TH-407b) is reported as “completely obliterated”.

`O=C(c1ccc(Br)cc1)N1CCN(c2ccc([N+](=O)[O-])c3ncccc23)CC1` [Compound S8] was tested, and the IC50 (hTLR8) was 140 ± 170 nM and the IC50 (human TLR7) was 970 ± 1230 nM.

With `O=C(c1ccccc1)N1CCN(c2ccc([N+](=O)[O-])c3ncccc23)CC1` [Compound S6] the IC50 (hTLR8) was 100 ± 70 nM and the IC50 (human TLR7) was 1070 ± 420 nM.

In the case of `COc1ccc(C(=O)N2CCN(c3ccc([N+](=O)[O-])c4cccnc34)CC2)cc1` [Compound S24], the “IL-8 mRNA level” value [2] is reported as “inactive”.

`O=[N+]([O-])c1ccc(-c2ccc(CO)cc2)c2cccnc12` [Compound S16] showed an IC50 (hTLR8) of 1300 ± 30 nM and an IC50 (human TLR7) of 660 ± 130 nM.

With `COc1cccc(C(=O)N2CCN(c3ccc([N+](=O)[O-])c4ncccc34)CC2)c1` [Compound S9] the IC50 (hTLR8) was 80 ± 30 nM and the IC50 (human TLR7) was 1280 ± 1050 nM.

Work on `COc1ccc(C(=O)N2CCN(c3ccc([N+](=O)[O-])c4ncccc34)CC2)c(OC)c1` [Compound S11] yielded an IC50 (hTLR8) of 60 ± 30 nM and an IC50 (human TLR7) of 410 ± 330 nM.

`O=C(c1ccco1)N1CCN(c2ccc([N+](=O)[O-])c3ncccc23)CC1` [Compound S13] showed an IC50 (hTLR8) of 100 ± 10 nM and an IC50 (human TLR7) of 530 ± 110 nM.

`COc1ccc(C(=O)N2CCN(c3ccc([N+](=O)[O-])c4ncccc34)CC2)cc1` [Compound S4] showed an IC50 (hTLR8) of 70 ± 10 nM and an IC50 (human TLR7) of 530 ± 90 nM.
